# From ChEMBL document CHEMBL3407369, “Exploration of cyanine compounds as selective inhibitors of protein arginine methyltransferases: synthesis and biological evaluation” (J Med Chem, 2015)
# Calls of active or inactive are those of the source. The rule behind the calls is not given here.
# How the values were obtained:
# [1] = molecular target: T1, Protein arginine N-methyltransferase 1 (Homo sapiens, UniProt Q99873); experiment: Displacement of [3H]-SAM from recombinant His6-tagged PRMT1 (unknown origin) expressed in Escherichia coli BL21(DE3) at 10 uM incubated for 5 mins prior to H4(1 to 20)-BTN peptide addition measured after 8 mins by scintillation proximity assay
# In short: (§1)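 His6-PRMT1 (0.02 µM) was purified from E. coli BL21(DE3) on Ni-NTA. It was preincubated 5 min with compound (10, 30 or 90 µM) and [3H]SAM (0.5 µM) in 50 mM HEPES pH 8.0, 1 mM EDTA, 50 mM NaCl, 0.5 mM DTT at ~25 °C. Biotinylated H4(1–20) peptide (1 µM) was added and the reaction run 8 min. It was quenched with isopropanol and read with streptavidin SPA beads. % inhibition was taken against water (full activity) and no-peptide blanks.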
# Target sequence in this assay (Q99873 whole entry, looked up): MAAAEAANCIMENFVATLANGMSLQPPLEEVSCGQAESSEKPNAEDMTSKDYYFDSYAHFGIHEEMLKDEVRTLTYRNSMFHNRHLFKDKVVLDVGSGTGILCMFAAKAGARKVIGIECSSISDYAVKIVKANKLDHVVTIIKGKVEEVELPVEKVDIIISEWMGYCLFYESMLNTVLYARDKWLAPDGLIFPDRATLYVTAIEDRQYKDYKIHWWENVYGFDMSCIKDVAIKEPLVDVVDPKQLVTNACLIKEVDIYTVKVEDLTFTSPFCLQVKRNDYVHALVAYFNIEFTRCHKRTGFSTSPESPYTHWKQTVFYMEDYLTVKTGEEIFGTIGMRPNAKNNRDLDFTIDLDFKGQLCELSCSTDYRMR
# [2] = molecular target: T1, Protein arginine N-methyltransferase 1; experiment: Displacement of [3H]-SAM from recombinant His6-tagged PRMT1 (unknown origin) expressed in Escherichia coli BL21(DE3) incubated for 5 mins prior to H4(1 to 20)-BTN peptide addition measured after 8 mins by scintillation proximity assay
# In short: (§2)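 Serial compound dilutions were tested in the same SPA format (His-tagged enzyme purified from E. coli BL21(DE3), 5 min preincubation, H4(1–20)-biotin substrate, 8 min reaction, ~25 °C, HEPES pH 8.0 buffer). [3H]SAM and peptide were set near their predetermined Km values for each enzyme. Remaining activity was fitted to a Hill-modified IC50 equation, giving IC50 and Hill coefficient.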
# Target sequence in this assay (Q99873 whole entry): as the sequence (Q99873 whole entry, looked up) above
# [3] = molecular target: T1, Protein arginine N-methyltransferase 1; experiment: Displacement of [3H]-SAM from recombinant His6-tagged PRMT1 (unknown origin) expressed in Escherichia coli BL21(DE3) at 90 uM incubated for 5 mins prior to H4(1 to 20)-BTN peptide addition measured after 8 mins by scintillation proximity assay; in short: as §1
# Target sequence in this assay (Q99873 whole entry, looked up): as above
# [4] = molecular target: T1, Protein arginine N-methyltransferase 1; experiment: Displacement of [3H]-SAM from recombinant His6-tagged PRMT1 (unknown origin) expressed in Escherichia coli BL21(DE3) at 30 uM incubated for 5 mins prior to H4(1 to 20)-BTN peptide addition measured after 8 mins by scintillation proximity assay; in short: as §1
# Target sequence in this assay (Q99873 whole entry, looked up): as above
# [5] = molecular target: Protein arginine N-methyltransferase 8 (Homo sapiens, UniProt Q9NR22); experiment: Displacement of [3H]-SAM from recombinant His6-tagged PRMT8 (unknown origin) expressed in Escherichia coli BL21(DE3) incubated for 5 mins prior to H4(1 to 20)-BTN peptide addition measured after 8 mins by scintillation proximity assay; in short: as §2
# Sequence of Protein arginine N-methyltransferase 8 (Q9NR22 whole entry): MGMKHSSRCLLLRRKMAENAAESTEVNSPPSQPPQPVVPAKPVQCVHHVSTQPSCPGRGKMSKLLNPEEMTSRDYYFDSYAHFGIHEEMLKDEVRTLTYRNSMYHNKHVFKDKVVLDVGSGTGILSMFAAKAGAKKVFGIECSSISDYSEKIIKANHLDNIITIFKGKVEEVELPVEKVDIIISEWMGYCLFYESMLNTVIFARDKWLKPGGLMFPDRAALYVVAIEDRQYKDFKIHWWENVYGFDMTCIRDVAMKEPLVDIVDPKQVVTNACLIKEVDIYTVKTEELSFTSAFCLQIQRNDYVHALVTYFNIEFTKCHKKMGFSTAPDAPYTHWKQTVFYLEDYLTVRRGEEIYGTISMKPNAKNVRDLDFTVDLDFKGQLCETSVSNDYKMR
# [6] = molecular target: Protein arginine N-methyltransferase 5 (Homo sapiens, UniProt O14744); experiment: Displacement of [3H]-SAM from recombinant His6-tagged PRMT5 (unknown origin) expressed in Escherichia coli BL21(DE3) incubated for 5 mins prior to H4(1 to 20)-BTN peptide addition measured after 8 mins by scintillation proximity assay
# Sequence of Protein arginine N-methyltransferase 5 (O14744 whole entry): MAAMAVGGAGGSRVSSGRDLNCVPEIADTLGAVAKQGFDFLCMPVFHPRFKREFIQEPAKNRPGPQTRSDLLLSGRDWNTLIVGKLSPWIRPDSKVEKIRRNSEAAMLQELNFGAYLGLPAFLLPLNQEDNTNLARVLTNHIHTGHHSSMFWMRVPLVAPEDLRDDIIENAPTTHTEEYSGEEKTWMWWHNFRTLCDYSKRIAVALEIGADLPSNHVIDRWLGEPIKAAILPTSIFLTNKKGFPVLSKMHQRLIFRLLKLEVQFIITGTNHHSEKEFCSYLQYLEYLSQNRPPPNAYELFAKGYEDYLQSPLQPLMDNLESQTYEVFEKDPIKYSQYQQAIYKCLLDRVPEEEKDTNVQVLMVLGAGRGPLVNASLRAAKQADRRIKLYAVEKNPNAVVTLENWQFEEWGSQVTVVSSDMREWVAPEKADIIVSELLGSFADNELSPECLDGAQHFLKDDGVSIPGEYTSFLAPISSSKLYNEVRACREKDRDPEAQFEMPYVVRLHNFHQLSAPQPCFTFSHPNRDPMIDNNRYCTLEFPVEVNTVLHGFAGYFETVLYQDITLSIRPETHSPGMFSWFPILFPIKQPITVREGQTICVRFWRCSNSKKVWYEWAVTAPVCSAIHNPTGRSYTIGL
# In short: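 Recombinant His6-PRMT5 was purified on Ni-NTA after IPTG induction in E. coli BL21(DE3). [3H]SAM and H4(1–20)BTN were set near their predetermined Km. Serially diluted compound was preincubated 5 min before peptide addition, reacted 8 min, isopropanol-quenched, and read with streptavidin SPA beads. IC50 and nH came from a Hill fit.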
# [7] = molecular target: T2, Histone-arginine methyltransferase CARM1 (Homo sapiens, UniProt Q86X55); experiment: Displacement of [3H]-SAM from recombinant GST-tagged CARM1 (unknown origin) expressed in Escherichia coli BL21(DE3) incubated for 5 mins prior to H3.3 protein addition measured after 8 mins by P81 filter paper binding assay
# T2 sequence (Q86X55 whole entry): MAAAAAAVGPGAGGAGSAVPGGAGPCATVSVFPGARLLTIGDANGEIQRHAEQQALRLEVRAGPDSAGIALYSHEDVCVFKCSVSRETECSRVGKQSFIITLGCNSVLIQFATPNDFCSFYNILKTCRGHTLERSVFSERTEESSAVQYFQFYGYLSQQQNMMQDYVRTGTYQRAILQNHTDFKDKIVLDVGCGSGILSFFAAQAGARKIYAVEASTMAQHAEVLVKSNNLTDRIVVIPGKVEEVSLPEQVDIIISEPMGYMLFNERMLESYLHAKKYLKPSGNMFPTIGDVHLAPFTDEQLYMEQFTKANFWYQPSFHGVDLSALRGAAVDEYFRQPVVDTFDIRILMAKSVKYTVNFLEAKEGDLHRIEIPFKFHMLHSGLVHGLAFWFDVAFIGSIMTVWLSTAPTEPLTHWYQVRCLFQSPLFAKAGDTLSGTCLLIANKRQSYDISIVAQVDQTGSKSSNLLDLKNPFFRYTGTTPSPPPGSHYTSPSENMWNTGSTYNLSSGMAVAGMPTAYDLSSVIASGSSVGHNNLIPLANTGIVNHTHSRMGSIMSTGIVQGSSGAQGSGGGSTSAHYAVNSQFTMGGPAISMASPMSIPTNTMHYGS
# Homo sapiens [8] = species: Homo sapiens; experiment: Selectivity ratio of IC50 for recombinant […] (unknown origin) to IC50 for recombinant His6-tagged PRMT1 (unknown origin)
# Homo sapiens [9] = species: Homo sapiens; experiment: Selectivity ratio of IC50 for recombinant His6-tagged PRMT5 (unknown origin) to IC50 for recombinant His6-tagged PRMT1 (unknown origin)
# Homo sapiens [10] = species: Homo sapiens; experiment: Selectivity ratio of IC50 for recombinant His6-tagged PRMT8 (unknown origin) to IC50 for recombinant His6-tagged PRMT1 (unknown origin)
Compound,inhibition [1],IC50 [2],also measured
CCN1/C(=C/C=C/c2sc3c4ccccc4ccc3[n+]2CC)Sc2c1ccc1ccccc21,40%,,
CCCCN1/C(=C/C=C/c2sc3c4ccccc4ccc3[n+]2CCCC)Sc2c1ccc1ccccc21,99%,4 µM,
CCN1/C(=C/C=C/c2sc3ccccc3[n+]2CC)Sc2ccccc21,46%,,
CCCCN1/C(=C/C=C/c2sc3cc(Br)ccc3[n+]2CCCC)Sc2cc(Br)ccc21,93%,2.67 µM,
CCN1/C(=C/C(C)=C/c2sc3c4ccccc4ccc3[n+]2CC)Sc2c1ccc1ccccc21,92%,2.37 µM,
CC1=[N+](CCCc2ccccc2)c2ccccc2C1(C)C,inactive,,inhibition [3]: 80%; inhibition [4]: inactive
CC1(C)C(/C=C/C=C2/N(CCCc3ccccc3)c3ccc4ccccc4c3C2(C)C)=[N+](CCCc2ccccc2)c2ccc3ccccc3c21,100%,0.61 µM,IC50 [5]: 1.74 µM; IC50 [6]: 1.4 µM
CCCCN1/C(=C/C=C(Br)/C=C/C2=[N+](CCCC)c3ccc(Br)cc3C2(C)C)C(C)(C)c2cc(Br)ccc21,96%,3.38 µM,IC50 [7]: 21.5 µM; IC50 [5]: 84.9 µM; IC50 [6]: 35.4 µM
CCCCN1/C(=C/C(/C=C/c2ccccc2)=C/c2sc3ccccc3[n+]2CCCC)Sc2ccccc21,48%,,
CC1(C)C(/C=C/C(Cl)=C/C=C2/N(CCCc3ccccc3)c3ccc4ccccc4c3C2(C)C)=[N+](CCCc2ccccc2)c2ccc3ccccc3c21,96.3%,1.81 µM,
CCCCN1/C(=C/C=C/c2sc3ccc(Br)cc3[n+]2CCCC)Sc2ccc(Br)cc21,91%,2.03 µM,IC50 [7]: 7.23 µM; Ratio IC50 (Homo sapiens [8]): 3; Ratio IC50 (Homo sapiens [9]): 3; IC50 [6]: 8.36 µM
CC1(C)C(/C=C/C=C/C=C2/N(CCCc3ccccc3)c3ccc4ccccc4c3C2(C)C)=[N+](CCCc2ccccc2)c2ccc3ccccc3c21,70.2%,5.76 µM,
CC[N+]1=C(C)C(C)(C)c2ccccc21,inactive,,inhibition [3]: inactive; inhibition [4]: inactive
CCN1/C(=C/C=C/c2sc3cc(Br)ccc3[n+]2CC)Sc2cc(Br)ccc21,88%,6.43 µM,
C(/C=C/c1sc2ccccc2[n+]1CCCc1ccccc1)=C1/Sc2ccccc2N1CCCc1ccccc1,76%,,
C(/C=C/c1sc2c3ccccc3ccc2[n+]1CCCc1ccccc1)=C1/Sc2c(ccc3ccccc23)N1CCCc1ccccc1,100%,3.05 µM,IC50 [7]: 5.8 µM; Ratio IC50 (Homo sapiens [10]): > 9; Ratio IC50 (Homo sapiens [8]): 2; Ratio IC50 (Homo sapiens [9]): 2; IC50 [5]: 28.4 µM; IC50 [6]: 7.04 µM
CCN1/C(=C/C=C(Cl)/C=C/C2=[N+](CC)c3ccc4ccccc4c3C2(C)C)C(C)(C)c2c1ccc1ccccc21,69%,,
CCCC[N+]1=C(C)C(C)(C)c2ccccc21,inactive,,inhibition [3]: inactive; inhibition [4]: inactive

# Continued, in another order:
inhibition [1],IC50 [2],Compound,also measured
inactive,,CN1/C(=C/C=C/C2=[N+](CCCS(=O)(=O)[O-])c3ccccc3C2(C)C)C(C)(C)c2ccccc21,
77%,,CCCCN1/C(=C/C(C)=C/c2sc3ccccc3[n+]2CCCC)Sc2ccccc21,
2%,,CN1/C(=C/C=C/C2=[N+](CCC[N+](C)(C)C)c3ccccc3C2(C)C)C(C)(C)c2ccccc21,
11%,,CCN1/C(=C/C=C/C2=[N+](CC)c3ccc(Br)cc3C2(C)C)C(C)(C)c2cc(Br)ccc21,
inactive,,CCCCN1/C(=C/C=C/C2=[N+](CCCC)c3ccccc3C2(C)C)C(C)(C)c2ccccc21,inhibition [3]: 91%; inhibition [4]: 48%
inactive,,CC[N+]1=C(/C=C/C=C2/N(C)c3ccccc3C2(C)C)C(C)(C)c2ccccc21,inhibition [3]: 41%; inhibition [4]: 9%
36%,,CCCC[N+]1=C(/C=C/C=C2/N(C)c3ccccc3C2(C)C)C(C)(C)c2cc(Br)ccc21,
41%,,CC1(C)C(/C=C/C=C2/N(CCCc3ccccc3)c3ccccc3C2(C)C)=[N+](CCCc2ccccc2)c2ccccc21,inhibition [3]: 100%; inhibition [4]: 101%
91%,,CCCCN1/C(=C/C=C/C2=[N+](CCCC)c3ccc4ccccc4c3C2(C)C)C(C)(C)c2c1ccc1ccccc21,
48%,,CCCCN1/C(=C/C=C/C2=[N+](CCCC)c3ccc(Br)cc3C2(C)C)C(C)(C)c2cc(Br)ccc21,
27%,,CCN1/C(=C/C=C/C2=[N+](CC)c3ccc4ccccc4c3C2(C)C)C(C)(C)c2c1ccc1ccccc21,
8%,,CCCC[N+]1=C(/C=C/C=C2/N(C)c3ccccc3C2(C)C)C(C)(C)c2ccccc21,inhibition [3]: 79%; inhibition [4]: 32%
inactive,,CN1/C(=C/C=C/C2=[N+](CCC[N+](C)(C)C)c3ccc(S(=O)(=O)[O-])cc3C2(C)C)C(C)(C)c2ccccc21,
7%,,CCN1/C(=C/C=C/C2=[N+](CC)c3ccc(Cl)cc3C2(C)C)C(C)(C)c2cc(Cl)ccc21,
101%,1.25 µM,CC1(C)C(/C=C/C=C2/N(CCCc3ccccc3)c3ccc(Br)cc3C2(C)C)=[N+](CCCc2ccccc2)c2ccc(Br)cc21,
,2.56 µM,CCCCN1/C(=C\C=C\C2=[N+](CCCC)c3ccc4ccccc4c3C2(C)C)C(C)(C)c2c1ccc1ccccc21,
4%,,CCN1/C(=C\C=C\C2=[N+](CC)c3ccccc3C2(C)C)C(C)(C)c2ccccc21,inhibition [3]: 60.6%; inhibition [4]: 42%
34%,,CCCCN1/C(=C/C=C/C2=[N+](CCCC)c3ccc(Cl)cc3C2(C)C)C(C)(C)c2cc(Cl)ccc21,
79%,,CCCCN1/C(=C/C=C/c2sc3ccccc3[n+]2CCCC)Sc2ccccc21,
89%,3.39 µM,CCN1/C(=C/C=C/C=C/C2=[N+](CC)c3ccc4ccccc4c3C2(C)C)C(C)(C)c2c1ccc1ccccc21,
100%,1.15 µM,CC1(C)C(/C=C/C=C2/N(CCCc3ccccc3)c3ccc(Cl)cc3C2(C)C)=[N+](CCCc2ccccc2)c2ccc(Cl)cc21,
35%,,CN1/C(=C/C=C/C2=[N+](CCCc3ccccc3)c3ccccc3C2(C)C)C(C)(C)c2ccccc21,inhibition [3]: 101%; inhibition [4]: 96%
